# Compounds with a hit are over-represented: about 1.8% of the library has one in this group of screens.
# MBD2 DNA inh – MBD2-methylated oligo binding inhibition. inhibition, % at 4.4 µM. 370,000 compounds, 0.31% hits. AID 686964. TR-FRET, MBD2 binding to methylated oligonucleotide. Q9UBB5; in the data active = inhibition above about 13%
# LEDGF integ inh – blocks HIV-1 LEDGF/p75-dependent DNA integration; TR-FRET IN-LEDGF/p75 DNA integration, Eu/Cy5; 370,000 compounds, 0.64% hits; AID 743269; inhibition, % at 3.7 µM;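 active = inhibition above the screen-wide mean plus 3 SD, cut at about 13% in these data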;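 note: signal is the Cy5 over europium emission ratio at 671 and 618 nm; 0% = plate median of compound wells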
# TDP2 absorb – blocks human TDP2 phosphodiesterase activity. O95551. recombinant TDP2, T5PNP hydrolysis, p-nitrophenol absorbance 415 nm. inhibition, % at 12.8 µM. 370,000 compounds, 0.34% hits;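 active = inhibition above the mean of all tested compounds plus 3 SD, set per campaign, cut at about 25% in these data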;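 note: 0% = DMSO with enzyme and 100% = buffer with substrate but no TDP2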
#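 System – recombinant human TDP2 · Quantity – TDP2 enzyme at 120 nM final · Doses – single concentration, 12.8 µM nominal, with 1% DMSO · Incubation – 2 h at 37 °C · Measured by – epi absorbance of p-nitrophenol freed from T5PNP by hydrolysis · Read-out – % inhibition relative to enzyme-containing and enzyme-free wells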
# UHRF1 MBD2 ctr – UHRF1 methyl-DNA binding inhibition. Q96T88. UHRF1 binding to methylated oligo, TR-FRET. inhibition, % at 4.4 µM. 370,000 compounds, 0.75% hits. AID 687016; in the data active = inhibition above about 21%;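 note: UHRF1 SRA domain binding a hemimethylated CpG hairpin DNA probe; 0% = median of test compound wells and 100% = reference inhibitor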
# Target sequence (Q96T88 whole entry, looked up, the tested form may be a part): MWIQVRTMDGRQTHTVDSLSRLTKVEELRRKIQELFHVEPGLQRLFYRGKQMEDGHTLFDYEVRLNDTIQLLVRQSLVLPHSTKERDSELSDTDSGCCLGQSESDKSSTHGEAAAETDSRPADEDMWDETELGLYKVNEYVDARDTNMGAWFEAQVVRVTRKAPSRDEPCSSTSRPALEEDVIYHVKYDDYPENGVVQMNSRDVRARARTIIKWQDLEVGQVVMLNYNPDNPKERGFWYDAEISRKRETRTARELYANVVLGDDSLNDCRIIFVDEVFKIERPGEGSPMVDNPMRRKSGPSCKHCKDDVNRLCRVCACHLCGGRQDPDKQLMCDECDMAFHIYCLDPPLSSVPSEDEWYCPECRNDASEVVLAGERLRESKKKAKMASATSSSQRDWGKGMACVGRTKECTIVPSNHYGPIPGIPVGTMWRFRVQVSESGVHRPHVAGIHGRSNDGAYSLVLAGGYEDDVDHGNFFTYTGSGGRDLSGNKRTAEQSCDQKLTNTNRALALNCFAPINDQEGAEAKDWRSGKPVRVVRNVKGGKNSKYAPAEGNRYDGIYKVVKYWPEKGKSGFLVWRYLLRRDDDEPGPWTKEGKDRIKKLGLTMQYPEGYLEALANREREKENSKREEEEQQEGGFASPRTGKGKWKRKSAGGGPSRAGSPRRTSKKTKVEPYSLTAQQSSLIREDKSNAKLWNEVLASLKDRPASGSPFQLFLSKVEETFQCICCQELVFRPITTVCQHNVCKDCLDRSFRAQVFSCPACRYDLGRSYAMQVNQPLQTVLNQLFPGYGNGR
# CASP6 VEID inh – caspase-6 (human) enzyme inhibition; 350,000 compounds, 0.53% hits; inhibition, % at 12.5 µM; P55212; purified caspase-6, Z-VEID-R110 cleavage fluorescence;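 active = mean inhibition across replicates at least about 35%, with every replicate also reaching that limit, limit read from the data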;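 note: 0% = median of neutral control wells and 100% = no fluorescence left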
# NSD2 HMT inh – blocks human histone methyltransferase NSD2. 310,000 compounds, 0.54% hits. AID 743445. inhibition, % at 12.5 µM. NSD2 peptide methylation, AlphaScreen, 120 min; in the data active = inhibition above about 50%
# TDP2 confirm – human TDP2 inhibition, confirmation | inhibition, % at 12.8 µM | 1,100 compounds, 22% hits | recombinant human TDP2, absorbance read-out | shares compounds with TDP2 absorb; in the data active = inhibition above about 25%;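 note: 0% = vehicle with enzyme and 100% = no enzyme buffer only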
# * marks the source's active call; other numbers are inactive results; . = not tested or not shown.
SMILES,MBD2 DNA inh,LEDGF integ inh,TDP2 absorb,UHRF1 MBD2 ctr,CASP6 VEID inh,NSD2 HMT inh,TDP2 confirm
CC(C)CC#Cc1cnc2c(c1)C(=O)N([C@@H](C)CO)C[C@H](C)[C@@H](CN(C)Cc1ccc(C(=O)O)cc1)O2,.,.,.,.,3,.,.
C[C@@H]1CN([C@@H](C)CO)S(=O)(=O)c2ccc(C3=CCCCC3)cc2O[C@@H]1CN(C)S(=O)(=O)c1cn(C)cn1,.,.,.,.,1,.,.
Oc1ccc(NCc2ccc(OCc3ccccc3)cc2)cc1,-9,7,34*,9,.,0,39*
O=C(CN1C(=O)CCS(=O)(=O)c2ccccc21)NCCc1ccccc1,3,-3,26*,-4,-2,-4,10
CCCCc1c(O)nc(SCC(=O)NCC2CCCO2)[nH]c1=O (stereo not drawn),0,-2,-4,-2,.,-1,.
C[C@H](CO)N1C[C@H](C)[C@H](CN(C)C(=O)Nc2ccc(F)cc2)Oc2c(NC(=O)Nc3cccc4ccccc34)cccc2C1=O,.,.,.,.,-1,.,.
CC(=O)Nc1ccc(S(=O)(=O)NC2=C(N3CCN(c4ccc(F)cc4)CC3)C(=O)c3ccccc3C2=O)cc1,-12,5,36*,-1,3,25,30*
N#CCc1cnc2ccccc2n1,-8,0,28*,-1,3,8,22
C/C=C(/C)C(=O)Nc1cccc(C2=NOC3(C2)C[C@@H](C(N)=O)N(C(=O)[C@H]2CCC(=O)N2)C3)c1 (stereo partly drawn),2,2,6,0,0,.,.
CC1=C(C)CC(C(=O)NCc2ccccc2F)C(C(=O)O)C1 (stereo not drawn),0,2,25*,0,5,-3,11
Cc1cc(=O)n(-c2ccccc2Cl)[nH]1,-6,1,59*,2,1,6,10
CC(=O)NC1C(=O)N(CCN2CCOCC2)c2ccc(F)cc21 (stereo not drawn),-4,9,32*,0,52*,-4,31*
CC1CCN(C2CCN(C(=O)c3ccccc3F)CC2)CC1,-4,0,28*,1,3,1,8
C[C@H](CO)N1C[C@H](C)[C@@H](CN(C)Cc2ccc3c(c2)OCO3)Oc2ccc(NS(=O)(=O)c3cn(C)cn3)cc2C1=O,.,.,.,.,2,.,.
CC(=O)Nc1ccc(S(=O)(=O)N2CCC(NC(=O)C(Cc3cccc(F)c3)NC(C)=O)CC2)cc1 (stereo not drawn),-1,3,28*,-3,-13,-2,3
O=C1CSCN1c1ccccc1,.,.,.,.,0,.,.
Cc1cccc(N2C(=O)c3cccc4cccc(c34)C2=O)c1,-5,-2,-4,3,1,2,.
CC1=NN(Cc2cc(C(C)(C)C)c(O)c(C(C)(C)C)c2)C(=O)C1,1,-1,25*,-4,-2,1,0
C=CCOc1cccc(C2C(C(=O)c3ccco3)=C(O)C(=O)N2CCN2CCOCC2)c1 (stereo not drawn),7,10,41*,19,2,11,-7
CC(=O)N(C)c1ccc(NC(=O)Cc2cccs2)cc1,-8,1,25*,-1,38*,0,3
C[C@H](CO)N1C[C@H](C)[C@H](CN(C)Cc2ccc(Cl)c(Cl)c2)Oc2c(NC(=O)C3CCOCC3)cccc2C1=O,.,.,.,.,-7,.,.
COc1cc(CNCc2ccc(Br)cc2)cc(OC)c1,-3,0,25*,0,-5,-3,9
COc1ccc(C)cc1NC(=O)C(NCC(O)c1ccccc1)c1ccccc1 (stereo not drawn),1,0,26*,-2,1,8,9
COc1ccc2nc(SCC(=O)Nc3cc(C)on3)c(C#N)cc2c1,2,-1,-7,0,1,6,.
CCOC(=O)c1sc(NC(=O)CNCc2cccnc2)c(C(=O)OCC)c1C,-4,1,1,0,-1,1,.
SMILES,MBD2 DNA inh,LEDGF integ inh,TDP2 absorb,UHRF1 MBD2 ctr,CASP6 VEID inh,NSD2 HMT inh,TDP2 confirm
COc1cc(OC)c(NC2=CC(=O)C(=O)c3ccccc32)cc1Cl,0,3,4,-1,9,29,.
O=C(O)COCC(=O)Nc1cc(C(F)(F)F)cc(C(F)(F)F)c1,-3,0,26*,3,-1,3,0
COC(=O)CCC(=O)OC1(C)C(=O)C=C2C=C(C3CC3)N(CC3CC3)C=C2C1=O (stereo not drawn),-4,9,28*,3,13,.,12
O=C(NC(=O)c1ccccc1O)c1ccc2c(c1)CCO2,4,-1,25*,-2,6,3,2
COc1cc2c(cc1OC)-c1cc3ccc4c(c3c[n+]1CC2)OCO4,-23,5,26*,-67,7,.,9
COc1ccc(CN(C)C[C@H]2OCCCC[C@H](C)Oc3ccc(NS(=O)(=O)c4cccs4)cc3C(=O)N([C@@H](C)CO)C[C@@H]2C)cc1,.,.,.,.,0,.,.
Cc1noc(C)c1NC(=O)N(C)C[C@@H]1Oc2c(NC(=O)c3cnccn3)cccc2C(=O)N([C@@H](C)CO)C[C@H]1C,.,.,.,.,-1,.,.
CCCNC(=O)N1CCC2(CC1)CN(C(=O)CC)[C@H](CO)c1[nH]c3cc(OC)ccc3c12,.,.,.,.,-1,.,.
CS(=O)(=O)c1cccc(C(=O)Nc2cccc(-c3nc4ccccc4[nH]3)c2)c1,3,2,25*,21*,3,1,7
COc1cc(/C=N/N=C2/C(=O)Nc3ccccc32)ccc1O,-3,-6,1,-13,.,22,.
CS(=O)(=O)Nc1ccc(-c2cn3cccnc3n2)cc1,-4,-3,26*,-2,-1,0,6
CC(=O)Oc1c(/C=C(\C#N)C(N)=O)[nH]c2ccccc12,-7,8,32*,-15,18,8,-1
COc1cccc(C(C(=O)NC(C)(C)C)N(Cc2ccc(C)cc2)C(=O)CCC(=O)Nc2cc(C)on2)c1OC (stereo not drawn),1,0,31*,-1,5,3,-8
O=C(Cc1ccccn1)N[C@H]1CC[C@H](CC(=O)N2CCCCC2)O[C@H]1CO,.,.,.,.,-1,.,.
COc1c2ccoc2cc2oc(C)cc(=O)c12,-6,4,-13,-3,-1,.,.
CCN(CC)CCN1C(=O)C(=O)/C(=C(/O)c2ccc(C)cc2)C1c1cccnc1 (stereo not drawn),-5,4,32*,6,-5,0,6
Cc1c(C(c2cc(O)ccc2Cl)c2c(C)n(C)n(-c3ccccc3)c2=O)c(=O)n(-c2ccccc2)n1C,0,0,29*,0,4,0,12
CC(=O)N1[C@@H]2c3ccc(-c4ccccc4)c(=O)n3C[C@H]1[C@H](CO)[C@H]2C(=O)N1CCCCC1,.,.,.,.,-1,.,.
CC1=C(C(=O)O)N2C(=O)[C@@H](NC(=O)[C@H](N)c3ccc(O)cc3)[C@H]2SC1,5,-3,5,3,.,.,.
Cc1ccc(NC2=C(N3CCOCC3)C(=O)c3ccccc3C2=O)cc1,0,30*,60*,15,.,101*,51*

# Compound activity: PubChem BioAssay, several laboratories
